We go through ten compounds from ChEMBL document CHEMBL1143976, “Synthesis of fluorine substituted pyrazolopyrimidines as potential leads for the development of PET-imaging agents for the GABAA receptors” (Bioorg Med Chem, 2008).

Data set [1] can be described thus: Displacement of [3H]flunitrazepam from GABAA receptor in Sprague-Dawley rat cerebellar membrane. More on the design: species or system Cerebellum. Summed up: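 Cerebella from adult female Sprague–Dawley rats (8–10 weeks) homogenised in ice-cold 50 mM Tris-HCl pH 7.4; 20,000g membrane pellet washed repeatedly. Incubated with N-methyl-[3H]flunitrazepam (~0.3 nM final) at 21 °C for 60 min; nonspecific binding defined with zolpidem. Filtered onto PEI-presoaked GF/B, scintillation counted. IC50 by nonlinear regression from 10–12 concentrations in triplicate; ≥3 independent experiments, mean ± SD.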
In general terms: Loss of bound radioactivity is the signal in a displacement assay; it reports binding, not function.

Data set [2] can be described thus: Distribution coefficient, log D by alkyl amide reversed phase method. It is filed as physicochemical. The conditions noted are these: octanol/water; read-out: Log D. In a few lines: (§1)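 HPLC logD per European guideline; line 4 on Multisorb RP18-7 C-18 column, line 5 on Supelcosil ABZ+Plus alkyl amide column (both 250 × 4 mm). Solvent A 5% acetonitrile/20 mM ammonium acetate held 0–5 min, then solvent B 80% acetonitrile/20 mM ammonium acetate to 40, 50 or 65 min; 1 mL/min; UV detection. SD reported.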

A short description of data set [3]: Distribution coefficient, log D by C-18 reversed phase method. It counts as physicochemical. The following applies: octanol/water; read-out: Log D. Summed up:
as §1

Turning to `CN(C(=O)c1ccc([N+](=O)[O-])cc1)c1cccc(-c2ccnc3c(C(=O)c4cccs4)cnn23)c1`, in data set [1], the IC50 was determined as 15.9 nM. Besides, the chromatographic logD came out at 2.64 in data set [2] and 2.51 in data set [3].
On to `CC(=O)N(CCF)c1cccc(-c2ccnc3c(C(=O)c4cccs4)cnn23)c1`, for which the IC50 in data set [1] is 5.71 nM. Also, the chromatographic logD in data set [3] worked out at 2.62.
`CC(C)C(=O)N(CCCF)c1cccc(-c2ccnc3c(C(=O)c4cccs4)cnn23)c1` showed an IC50 in data set [1] of 37.7 nM. Moreover, the chromatographic logD in data set [2] amounted to 2.68; in data set [3] it was 2.55.
The compound `CN(C(=O)c1ccc(F)cc1)c1cccc(-c2ccnc3c(C(=O)c4cccs4)cnn23)c1` had an IC50 in data set [1] of 14.1 nM. The results for the chromatographic logD in data set [2] and in data set [3] were 2.63 and 2.64, respectively.
Consider `CC(=O)N(C)c1cccc(-c2ccnc3c(C(=O)c4ccc(F)cc4)cnn23)c1`, for which the half-maximal inhibitory concentration (IC50) in data set [1] came to 53.3 nM. Moreover, the chromatographic logD in data set [2] turned out to be 2.38; in data set [3], 2.34.
Compound `CC(=O)N(CCCCF)c1cccc(-c2ccnc3c(C(=O)c4cccs4)cnn23)c1` had an IC50 in data set [1] of 5.98 nM. Further, the chromatographic logD in data set [3] was determined as 2.48.
Regarding `CCC(=O)N(CCCF)c1cccc(-c2ccnc3c(C(=O)c4cccs4)cnn23)c1`, in data set [1], the IC50 worked out at 5.26 nM.
In data set [1], `CC(=O)N(CCCF)c1cccc(-c2ccnc3c(C(=O)c4cccs4)cnn23)c1` had an IC50 of 2.78 nM. In addition, the results for the chromatographic logD in data set [2] and in data set [3] were 2.38 and 2.35, respectively.
The corresponding values for `CN(CCF)c1cccc(-c2ccnc3c(C(=O)c4cccs4)cnn23)c1` are 17.8 nM, 2.69 and 2.66.
Take `CC(=O)N(C)c1cccc(-c2ccnc3c(C(=O)c4cccs4)cnn23)c1` [INDIPLON]: the half-inhibitory concentration (IC50) in data set [1] worked out at 3.29 nM. The chromatographic logD was found to be 2.23 in data set [2] and 2.26 in data set [3].

For orientation: IC50 means the concentration that gives 50% inhibition.
